Results on 19 molecules are retold here after ChEMBL document CHEMBL1641473, “Synthesis, structure, theoretical and experimental in vitro antioxidant/pharmacological properties of α-aryl, N-alkyl nitrones, as potential agents for the treatment of cerebral ischemia” (2011).

Assay type in all cases: functional
Experiment [1] can be described thus: Antioxidant activity assessed as hydroxyl radical scavenging activity at 50 uM after 2 hrs by benzoic acid method. An outline of the steps: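 Hydroxyl radical from a Fenton reaction (Fe2+ plus H2O2 10 mmol) hydroxylates benzoate to fluorescent hydroxybenzoates. Incubation 2 h at 37 °C with or without nitrone; fluorescence read at excitation 305 nm, emission 407 nm. RSA% relative to no-nitrone control. Quadruplicate wells, at least three independent runs; mean ± SEM.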

Experiment [2] has as its system Radical scavenging activity. Kind of experiment: Antioxidant activity of the compound assessed as DPPH radical scavenging activity at 0.5 mM after 2 hrs. In outline: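 DPPH radical mixed with nitrone and held 2 h at room temperature in the dark. DPPH absorbance read at 517 nm. RSA% = 100 × (A0 − Ai)/A0, with A0 and Ai the absorbance without and with nitrone. Quadruplicate wells, at least three independent runs; mean ± SEM.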
In general terms: DPPH is a stable violet radical that fades when it is reduced.

The nature of experiment [3]: Antioxidant activity assessed as trolox equivalents of peroxyl radical scavenging activity by ORAC assay. In outline: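 Fluorescein (70 nM) with 2,2'-azobis(2-methylpropionamidine) dihydrochloride (12 mM) and antioxidant in 75 mM phosphate buffer pH 7.4 at 37 °C. Fluorescence recorded every minute for 98 min. Net AUC taken against the blank and plotted against concentration; slope divided by the slope of the Trolox curve from the same assay. Duplicate wells, at least three independent assays.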

Experiment [4] concerns SH-SY5Y. Kind of experiment: Neuroprotective activity against rotenone/oligomycin-A-induced death in human SH-SY5Y cells assessed as protective effect at 1 uM after 2 hrs by MTT assay. An outline of the steps:
(§1)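 Human SH-SY5Y neuroblastoma cells, low passage (<13), grown in 1:1 Ham's F-12/EMEM with 10% heat-inactivated FBS. Seeded at 1×10⁵ cells/well and treated before confluence in EMEM with 1% FBS. Insult was 30 µM rotenone plus 10 µM oligomycin-A for 24 h. Viability read by MTT (2 h, 37 °C, dark), then lysis and absorbance at 540 nm.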
For orientation: Tetrazolium dyes change colour on reduction, which living cells bring about.

In experiment [5] the test system is SH-SY5Y. The experiment in a line: Neuroprotective activity against rotenone/oligomycin-A-induced death in human SH-SY5Y cells assessed as increase of cell viability at 1 uM after 2 hrs by MTT assay. In outline:
as §1

Another experiment has as its system Mus musculus. The experiment in a line: Neuroprotective activity in NMRI mouse assessed as protection against t-BHP-induced lethality at 150 mg/kg, ip after 30 mins relative to control. To be noted: route intraperitoneal.
For experiment [6], the system named is Radical scavenging activity. The experiment in a line: Antioxidant activity of the compound assessed as DPPH radical scavenging activity at 15 mM after 2 hrs. An outline of the steps: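 DPPH radical added to test compound; mixture kept 2 h at room temperature in the dark, then absorbance read at 517 nm. RSA% = 100×(A0−Ai)/A0, where A0 and Ai are DPPH absorbance without and with compound. Quadruplicate wells, at least three independent runs; mean ± SEM.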

Experiment [7] relates to SH-SY5Y. Kind of experiment: Neuroprotective activity against rotenone/oligomycin-A-induced death in human SH-SY5Y cells assessed as increase of cell viability at 10 nM after 2 hrs by MTT assay. An outline of the steps:
as §1

The subject of experiment [8] is SH-SY5Y. Kind of experiment: Neuroprotective activity against rotenone/oligomycin-A-induced death in human SH-SY5Y cells assessed as protective effect at 10 nM after 2 hrs by MTT assay. In outline:
as §1

Experiment [9] concerns SH-SY5Y. The experiment in a line: Neuroprotective activity against rotenone/oligomycin-A-induced death in human SH-SY5Y cells assessed as protective effect at 1 mM after 2 hrs by MTT assay. In outline:
as §1

For experiment [10], the system named is SH-SY5Y. Kind of experiment: Neuroprotective activity against rotenone/oligomycin-A-induced death in human SH-SY5Y cells assessed as increase of cell viability at 1 mM after 2 hrs by MTT assay. In outline: as §1

As for `COc1cc(/C=[N+](/C)[O-])ccc1O`, the Activity in experiment [1] was 96.5%; in experiment [2], 87.6%. Also, the Activity (Trolox equivalents) in [3] turned out to be 3.35.

On to `CC(C)(C)/[N+]([O-])=C/c1ccccc1`, for which the Activity in experiment [1] stood at 94.9%; in the experiment with SH-SY5Y [4], 18.6%; in [2] it was 1.4%; in the experiment on SH-SY5Y [5] it was 69.6%; with Mus musculus, 73%. Besides, the Activity (Trolox equivalents) in [3] was found to be 0.

As to `COc1cc(Br)c(/C=[N+](\[O-])C(C)(C)C)cc1OC`, the Activity was determined as 96.3% in experiment [1]; 0% in the experiment with SH-SY5Y [4]; 0.8% in experiment [2]; 63.1% in the experiment with SH-SY5Y [5]; 70% in the experiment on Mus musculus. In addition, the Activity (Trolox equivalents) in [3] was 0.03.

With `COc1ccc2c(c1)cc(/C=[N+](\[O-])C(C)(C)C)n2C`, the Activity in the experiment on SH-SY5Y [4] was determined as 4.4%; in experiment [2] it was 4.8%; with SH-SY5Y [5] it was 62.8%; with Mus musculus, 50%. Moreover, the Activity (Trolox equivalents) in experiment [3] amounted to 7.98.

For `CC(C)(C)/[N+]([O-])=C/c1cccnc1Cl`, the Activity in experiment [1] was determined as 94.9%; in the experiment with SH-SY5Y [4] it was 0%; in [2], 1.6%; in the experiment on SH-SY5Y [5], 61.4%; in the experiment on Mus musculus it was 74%. For the same molecule, the Activity (Trolox equivalents) in [3] was 0.01.

Turning to `Cc1c(C)c2c(c(C)c1O)CCC(C)(C(=O)O)O2` (stereo not drawn), the Activity in experiment [1] is 94.3%. Also, in experiment [3], the Activity (Trolox equivalents) came out at 1.

On to `O=c1c(O)c(-c2ccc(O)c(O)c2)oc2cc(O)cc(O)c12`, for which the Activity came out at 96.6% in experiment [1] and 94.2% in experiment [6]. The Activity (Trolox equivalents) in [3] is 10.5.

Take `COc1cc(/C=C/C(=O)CC(=O)/C=C/c2ccc(O)c(OC)c2)ccc1O` [CURCUMIN]: the values for the Activity (in experiment [1]; in [6]; with Mus musculus) were 96.8%, 35% and 106%, respectively.

For the molecule `COc1cc(Br)c(/C=[N+](\[O-])Cc2ccccc2)cc1O`, the Activity in experiment [1] turned out to be 94.6%; with SH-SY5Y [4] it was 8.7%; in experiment [2] it was 25.9%; in the experiment with SH-SY5Y [5], 64.2%; in the experiment on Mus musculus, 111%. Besides, in experiment [3], the Activity (Trolox equivalents) is 7.36.

With `COc1ccc2[nH]cc(CCNC(C)=O)c2c1` [MELATONIN], the Activity with SH-SY5Y [7] was 59%; in the experiment with SH-SY5Y [8] it was 17%.

`CC(C)(C)/[N+]([O-])=C/c1c[nH]c2ccccc12`: the Activity was found to be 8% in the experiment on SH-SY5Y [4], 1.2% in experiment [2], 64.1% in the experiment with SH-SY5Y [5] and 60% in the experiment with Mus musculus. The Activity (Trolox equivalents) in experiment [3] stood at 3.69.

Consider `CC(C)(C)/[N+]([O-])=C/c1cccnc1Br`, for which the Activity in experiment [1] turned out to be 95.1%; in the experiment with SH-SY5Y [4], 24%; in experiment [2], 3.9%; in the experiment on SH-SY5Y [5], 60.1%; with Mus musculus it was 76%. Moreover, the Activity (Trolox equivalents) in [3] worked out at 0.01.

Turning to `COc1cc(/C=[N+](\[O-])Cc2ccccc2)ccc1O`, the Activity in [1] is 96.9%; with SH-SY5Y [4], 16.9%; in experiment [2], 88.2%; in the experiment with SH-SY5Y [5] it was 63.9%. The Activity (Trolox equivalents) in experiment [3] was 2.93.

Take `[O-]/[N+](=C\c1ccccc1)Cc1ccccc1`: the Activity came to 95.7% in experiment [1]; 18.4% in the experiment with SH-SY5Y [4]; 0.6% in experiment [2]; 70.8% in the experiment with SH-SY5Y [5]; 111% in the experiment with Mus musculus. Besides, the Activity (Trolox equivalents) in experiment [3] was determined as 0.01.

As for `COc1cc(Br)c(/C=[N+](\[O-])C(C)(C)C)cc1O`, the Activity in [1] was determined as 96.3%; in the experiment on SH-SY5Y [4], 11%; in experiment [2], 31.1%; in the experiment on SH-SY5Y [5], 65%; in the experiment with Mus musculus, 87%. Moreover, in experiment [3], the Activity (Trolox equivalents) stood at 5.58.

Consider `C/[N+]([O-])=C/c1ccccc1`, for which the Activity in [1] was determined as 95.3%; in the experiment with SH-SY5Y [4], 18.7%; in [2] it was 0.8%; in the experiment with SH-SY5Y [5], 64.7%. In [3], the Activity (Trolox equivalents) was found to be 0.

As to `COc1cc(Br)c(/C=[N+](\[O-])Cc2ccccc2)cc1OC`, the Activity in experiment [1] came out at 95.1%; with SH-SY5Y [4], 3%; in experiment [2] it was 0.2%; in the experiment on SH-SY5Y [5], 65.3%; in the experiment with Mus musculus, 116%. Moreover, the Activity (Trolox equivalents) in experiment [3] came out at 0.03.

Consider `CC(=O)N[C@@H](CS)C(=O)O` [ACETYLCYSTEINE], for which the results for the Activity in the experiment with SH-SY5Y [9] and in the experiment with SH-SY5Y [10] were 25% and 63.1%, respectively.

For the molecule `COc1cc(/C=[N+](\[O-])Cc2ccccc2)c(Br)cc1O`, the Activity in experiment [1] turned out to be 95.7%; in the experiment with SH-SY5Y [4] it was 13.4%; in experiment [2], 40.7%; in the experiment with SH-SY5Y [5] it was 62.8%. The Activity (Trolox equivalents) in experiment [3] came to 6.4.
